ChEMBL document CHEMBL2429860, “4-Phenyl-3,4-dihydroquinolone derivatives from Aspergillus nidulans MA-143, an endophytic fungus isolated from the mangrove plant Rhizophora stylosa” (J Nat Prod, 2013)
Activity calls are given as the source filed them. The rule behind the calls is not given here.

Experiments:
K562 = assay: Cytotoxicity against human K562 cells; format: functional, cell-based
HL-60 = assay: Cytotoxicity against human HL60 cells; format: functional, cell-based
MDA-MB-231 = assay: Cytotoxicity against human MDA-MB-231 cells; format: functional, cell-based
Bel-7402 = assay: Cytotoxicity against human Bel7402 cells; format: functional, cell-based
Escherichia coli = assay: Antibacterial activity against Escherichia coli by well diffusion method; format: functional, organism-based
In short: (§1)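 Agar well diffusion test run against E. coli and S. aureus, with chloromycetin as the positive control.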

Staphylococcus aureus = assay: Antibacterial activity against Staphylococcus aureus by well diffusion method; format: functional, organism-based; in short: as §1
[1] = Toxicity in brine shrimp; format: organism-based; conditions: artemia salina, in vivo; read-out: LD50 (the source's name)
In short: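 Lethality test using brine shrimp (Artemia salina).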

Row | SMILES | Activity (K562) | Activity (HL-60) | Activity (MDA-MB-231) | Activity (Bel-7402) | Activity (Escherichia coli) | Activity (Staphylococcus aureus) | LC50 [1] [µM]
1 | C=C(C)[C@H]1CC[C@](C)(/C=C/c2ccc3c(c2O)[C@@](O)(c2ccccc2)[C@H](OC)C(=O)N3)O1 | inactive | inactive | inactive | inactive | inactive | inactive | –
2 | CO[C@@H]1C(=O)Nc2ccccc2[C@@]1(O)c1ccccc1 | inactive | inactive | inactive | inactive | inactive | inactive | –
3 | CO[C@@H]1C(=O)Nc2ccc(/C=C/[C@@]3(C)CC[C@H](C(C)(C)O)O3)c(O)c2[C@@]1(O)c1ccccc1 | inactive | inactive | inactive | inactive | inactive | inactive | 7.1
4 | O=C1Nc2ccccc2[C@@](O)(c2ccc(O)cc2)[C@@H]1O | inactive | inactive | inactive | inactive | inactive | inactive | –
5 | CO[C@@H]1C(=O)Nc2ccc(O)cc2[C@@]1(O)c1ccccc1 | inactive | inactive | inactive | inactive | inactive | inactive | –
6 | CO[C@@H]1C(=O)Nc2ccc(/C=C/[C@]3(C)CCC(=O)[C@@H](C)C3)c(O)c2[C@@]1(O)c1ccccc1 [AFLAQUINOLONE A] | – | – | – | – | – | – | 5.5
7 | CO[C@@H]1C(=O)Nc2ccc(CC=C(C)C)c(O)c2[C@@]1(O)c1ccccc1 | inactive | inactive | inactive | inactive | inactive | inactive | 4.5
